The test system of assay [1] is Felis catus. The assay is described as follows: Inhibition of positive chronotropic response induced by stimulation of cardioaccelerator nerve of cat at 1 mg/kg (iv); Inactive. The class given is functional, organism-based. More on the design: dose 1 mg/kg. A digest of the protocol: (§1)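 Cats of either sex, 4–6 kg, were anesthetized with intraperitoneal pentobarbital sodium (30 mg/kg) and pretreated with atropine sulfate (200 μg/kg) and hexamethonium bromide (10 mg/kg). They were intubated and ventilated, with the chest opened. Bipolar platinum electrodes were placed on the right postganglionic cardioaccelerator nerves, stimulated at 2 Hz for 30 s, 2-ms pulses, supramaximal 20–25 V. Heart rate was recorded. Compounds were given iv up to 1 mg/kg.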

In assay [2] the test system is Felis catus. The assay is described as follows: Active dose range of hypotensive effect in cat; range is 0.008-0.032 uM/kg. The class given is functional.
Assay [3] deals with Felis catus. The assay is described as follows: Inhibition of positive chronotropic response induced by stimulation of cardioaccelerator nerve of cat at 1 mg/kg (iv). Format: functional. A digest of the protocol:
as §1

Assay [4] deals with Felis catus. The assay is described as follows: Ability to lower arterial blood pressure in cat at 1.7 umol/kg. The class given is functional, Artery. A digest of the protocol: (§2)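 Cats of either sex, 4–6 kg, anesthetized with intraperitoneal pentobarbital sodium (30 mg/kg), intubated and ventilated by respirator. Arterial blood pressure and heart rate were monitored. Test doses ranged from 0.5 to 1.0 mg/kg.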

The subject of assay [5] is Felis catus. In words: Ability to lower arterial blood pressure in cat at 3.4 umol/kg. The class given is functional, Artery. In outline: as §2

Calls of active or inactive are those of the source. The rule behind the calls is not given here.

Turning to `CCNCC1CCCc2cc(O)c(O)cc21` (stereo unspecified), the outcome in the assay on Felis catus [1] was inactive. `CN1CCc2cccc3c2[C@H]1Cc1ccc(O)c(O)c1-3` [APOMORPHINE] yielded a Dose range in the assay with Felis catus [2] of 0.032 µM/kg. For the same compound, the 50% effect level in the assay on Felis catus [3] (ED50) was put at a dose of 0.022 µmol/kg. Consider `CC(C)NCC1CCCc2cc(O)c(O)cc21` (stereo unspecified), for which the result in the assay on Felis catus [1] was inactive. Still for that read-out and setting: under `CC(C)N(C)CC1CCCc2cc(O)c(O)cc21` (stereo unspecified) stands “inactive”. As to `CNCC1CCCc2cc(O)c(O)cc21` (stereo unspecified), the outcome with Felis catus [1] was inactive. For the compound `Br.CN(C)CC1CCCc2cc(O)c(O)cc21` (stereo unspecified), the results for the BP in the assay on Felis catus [4] and in the assay on Felis catus [5] were 31.5 mmHg and 34.5 mmHg, respectively. Also, in the assay with Felis catus [1], the outcome was inactive.

With `CCN(CC)CC1CCCc2cc(O)c(O)cc21` (stereo unspecified), the result in the assay with Felis catus [1] was inactive.

`CCCNCC1CCCc2cc(O)c(O)cc21` (stereo unspecified): the outcome in the assay on Felis catus [1] was inactive.

These data come from ChEMBL document CHEMBL1122228, “1-(Aminomethyl)-6,7-dihydroxytetralin derivatives: synthesis and assessment of dopamine-like effects” (1983).
